Experimental data from article PMC9398548 (European journal of pharmaceutical sciences : official …, 2020).

Tests used:
white blood cells (WBCs) = test: MTT assay on non-transformed white blood cells; assay type: cell-based, human; settings: 48 h treatment with 100 μM
Method in brief: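 WBCs from a healthy adult volunteer were isolated by HiSep centrifugation at 400 xg for 30 min, followed by repeated RBC lysis and PBS washes. Cells were held at 37 °C under 5% CO2 overnight in 96-well plates. Test compound was applied at 2.5–100 μM for 48 h. After two PBS washes, MTT was added for 4 h at 37 °C; formazan was dissolved in DMSO and absorbance read at 570 nm.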

K562 cells = test: MTT cytotoxicity assay in K562 cells; assay type: cell-based; settings: read-out: K562- IC50; MTT, 48 h, Mean±SD, n=3
Method in brief: (§1)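 Cells were grown in suspension in RPMI 1640 with 10% FBS and penicillin/streptomycin/amphotericin B at 37 °C under 5% CO2. They were seeded at ~5×10^3 cells/well, kept overnight, then exposed to test compounds diluted in DMSO for 48 h. Cells were pelleted (300 g, 4 °C, 5 min) and washed twice in phosphate buffer. MTT (5 mg/ml stock) was added for 4 h at 37 °C, formazan dissolved in DMSO, and A570 read. Triplicate; IC50 given as mean±SD.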

GLUT1 = molecular target: T1, GLUT1 (Homo sapiens, UniProt P11166); assay type: cell-based
T1 sequence (P11166 1-492): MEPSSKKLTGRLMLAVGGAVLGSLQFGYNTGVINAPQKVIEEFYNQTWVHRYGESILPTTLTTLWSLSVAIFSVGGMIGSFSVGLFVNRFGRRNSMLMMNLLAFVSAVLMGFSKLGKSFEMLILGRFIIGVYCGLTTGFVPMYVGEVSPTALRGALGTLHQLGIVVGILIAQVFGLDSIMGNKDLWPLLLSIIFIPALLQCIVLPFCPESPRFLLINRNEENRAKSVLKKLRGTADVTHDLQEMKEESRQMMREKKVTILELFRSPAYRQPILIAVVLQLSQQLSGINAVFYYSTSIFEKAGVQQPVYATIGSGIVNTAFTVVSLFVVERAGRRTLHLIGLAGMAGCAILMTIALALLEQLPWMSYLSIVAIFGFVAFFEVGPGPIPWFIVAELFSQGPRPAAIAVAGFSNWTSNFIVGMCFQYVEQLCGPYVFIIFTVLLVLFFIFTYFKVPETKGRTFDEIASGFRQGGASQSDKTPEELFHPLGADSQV
Method in brief: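 VW4000fgy1 hxt0 yeast carrying human GLUT1 were grown at 30 °C: first in SC-uracil/2% maltose for 2–3 days, then 1–2 days in SC-uracil/2% glucose from OD600 ~0.5. Cells were resuspended in PBS pH 7.4 at OD600 ~10 and given 5 mM C14-glucose for 10 min. Uptake was quenched with ice-cold buffer pH 5.5, filtered, and counted. Controls: 1% DMSO and 200 μM phloretin.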

GLUT4 = molecular target: T2, GLUT4 (Homo sapiens, UniProt P14672); assay type: cell-based
T2 sequence (P14672 1-509): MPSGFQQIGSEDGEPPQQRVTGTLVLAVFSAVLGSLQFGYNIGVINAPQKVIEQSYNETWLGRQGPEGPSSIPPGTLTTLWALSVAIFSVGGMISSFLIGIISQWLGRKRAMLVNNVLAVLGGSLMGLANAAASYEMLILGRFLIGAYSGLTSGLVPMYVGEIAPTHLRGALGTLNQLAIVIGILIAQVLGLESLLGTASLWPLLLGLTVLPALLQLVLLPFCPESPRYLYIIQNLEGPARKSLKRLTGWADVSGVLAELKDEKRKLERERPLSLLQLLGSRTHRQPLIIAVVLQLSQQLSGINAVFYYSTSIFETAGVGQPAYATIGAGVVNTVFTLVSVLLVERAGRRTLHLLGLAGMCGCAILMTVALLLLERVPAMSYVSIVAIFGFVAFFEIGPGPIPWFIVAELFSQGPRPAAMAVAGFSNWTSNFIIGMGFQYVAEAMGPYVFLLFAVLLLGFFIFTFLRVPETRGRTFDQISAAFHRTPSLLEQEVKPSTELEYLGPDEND
Method in brief: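 VW4000fgy1erg4 hxt0 yeast expressing human GLUT4 were cultured at 30 °C, first in SC-uracil/1% maltose and then in SC-uracil/0.2% glucose from OD600 ~0.5. Cells in PBS pH 7.4 (OD600 ~10) were fed 5 mM C14-glucose for 10 min. The reaction was quenched in ice-cold buffer pH 5.5, then filtered and scintillation-counted. Vehicle control was 1% DMSO; 200 μM phloretin served as positive control.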

CEM cells [1] = test: Apoptosis induction by flow cytometry; assay type: cell-based; settings: IC50 concentration, 24 h
Method in brief: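 CEM cells seeded in 24-well plates and held overnight at 37 °C under CO2. Medium was then replaced, and cells were exposed to the test compound for 24 h; untreated cells served as the negative control. Cells were washed in PBS, pelleted at 500 xg and 4 °C, resuspended in ice-cold binding buffer, and stained with annexin V-FITC plus PI for 15 min on ice in the dark. Analysed by flow cytometry, in triplicate.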

CEM cells [2] = test: Cell cycle analysis by flow cytometry; assay type: cell-based; settings: IC50 concentration, 24 h
Method in brief: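 Cells were seeded in 24-well plates overnight, then given fresh medium and exposed to the test compound for 24 h beside an untreated control. After a PBS wash, cells were fixed in ice-cold 70% ethanol on ice for 2 h, then washed again. They were stained with PI for 15 min at 37 °C and analysed by flow cytometry within 30 min, in triplicate.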

CEM cells [3] = test: MTT cytotoxicity assay in CEM cells; assay type: cell-based; settings: read-out: CEM- IC50, 48 h, Mean±SD, n=3
Method in brief: as §1

GLUT5 = assay type: cell-based, human
Method in brief: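 Uses hexose-transporter-null VW4000 yeast expressing human GLUT5, cultured at 30 °C and 180 rpm. Cells were grown one day in YEP/2% maltose with G418, then 1–2 days in YEP/2% fructose starting from OD600 ~0.5. Washed cells in PBS pH 7.4 (OD600 ~10) took up 10 mM C14-fructose for 10 min. Uptake was stopped with ice-cold KPi/LiCl quench buffer pH 5.5, then filtered and scintillation-counted. Controls were 1% DMSO and 100 μM MSNBA. Screening was at 100 μM; three independent measurements.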

[4] = primary screen, 100 μM compound

SMILES: O=C(CN1C(=O)SC(=Cc2ccc(Cl)cc2)C1=O)Nc1ccc(Cl)cc1C(F)(F)F [Compound G5, 2-[5-(4-Chlorobenzylidene)-2,4-dioxothiazolidin-3-yl]-N-(4-chloro-2-trifluromethylphenyl) acetamide]
- viable WBC cells (white blood cells (WBCs)): More than 66%
- IC50 (K562 cells): 34.9 ± 1.07 µM
- decrease of relative transport activity of GLUT1 (GLUT1; [4]): > 50%
- IC50 (GLUT1; read-out: GLUT1 IC50, hxt0 yeast cells expressing GLUT1, 5 mM C14-glucose, 10 minutes): 5.4 ± 1.3 µM
- decrease of relative transport activity of GLUT4 (GLUT4; [4]): > 50%
- IC50 (GLUT4; read-out: GLUT4 IC50, hxt0 yeast cells expressing GLUT4, 5 mM C14-glucose, 10 minutes): 9.5 ± 2.8 µM
- percentage of cells in early apoptotic phase (CEM cells [1]): 1.30%
- percentage of cells in late apoptotic phase (CEM cells [1]): 59.22%
- percentage of live cells (CEM cells [1]): 25.58%
- percentage of necrotic cell population (CEM cells [1]): 13.90%
- percentage of cells arrested in G0-G1 phase (CEM cells [2]): 52.0%
- percentage of cells arrested in the G2-M phase (CEM cells [2]): 22.1%
- IC50 (CEM cells [3]): 13.5 ± 3.88 µM
- decrease of relative transport activity of GLUT5 (GLUT5; [4]): > 50%
- IC50 (GLUT5; read-out: GLUT5 IC50, hxt0 yeast cells expressing GLUT5, 10 mM C14-fructose, 10 minutes): 34.5 ± 2.4 µM
